# Measurements published in ChEMBL document CHEMBL4196108, “5-Aroylindoles Act as Selective Histone Deacetylase 6 Inhibitors Ameliorating Alzheimer's Disease Phenotypes” (J Med Chem, 2018).
# pIC50: −log10 of the molar value. Active and inactive are the calls of the source. The rule behind the calls is not given here.
# Assays:
# Homo sapiens = organism: Homo sapiens; test: Selectivity index, ratio of IC50 for human HDAC10 to IC50 for human HDAC6
# [1] = molecular target: T1, Protein deacetylase HDAC6 (Homo sapiens) (UniProt Q9UBN7); test: Inhibition of HDAC6 in human SH-SY5Y cells transfected with pCAX FLAG APP and pRK5-EGFP-Tau P301L plasmids assessed as inhibition of Tau P301L mutant phosphorylation at Ser396 residue at 1 uM after 24 hrs by Western blot analysis; format: cell-based
# T1 sequence (whole entry): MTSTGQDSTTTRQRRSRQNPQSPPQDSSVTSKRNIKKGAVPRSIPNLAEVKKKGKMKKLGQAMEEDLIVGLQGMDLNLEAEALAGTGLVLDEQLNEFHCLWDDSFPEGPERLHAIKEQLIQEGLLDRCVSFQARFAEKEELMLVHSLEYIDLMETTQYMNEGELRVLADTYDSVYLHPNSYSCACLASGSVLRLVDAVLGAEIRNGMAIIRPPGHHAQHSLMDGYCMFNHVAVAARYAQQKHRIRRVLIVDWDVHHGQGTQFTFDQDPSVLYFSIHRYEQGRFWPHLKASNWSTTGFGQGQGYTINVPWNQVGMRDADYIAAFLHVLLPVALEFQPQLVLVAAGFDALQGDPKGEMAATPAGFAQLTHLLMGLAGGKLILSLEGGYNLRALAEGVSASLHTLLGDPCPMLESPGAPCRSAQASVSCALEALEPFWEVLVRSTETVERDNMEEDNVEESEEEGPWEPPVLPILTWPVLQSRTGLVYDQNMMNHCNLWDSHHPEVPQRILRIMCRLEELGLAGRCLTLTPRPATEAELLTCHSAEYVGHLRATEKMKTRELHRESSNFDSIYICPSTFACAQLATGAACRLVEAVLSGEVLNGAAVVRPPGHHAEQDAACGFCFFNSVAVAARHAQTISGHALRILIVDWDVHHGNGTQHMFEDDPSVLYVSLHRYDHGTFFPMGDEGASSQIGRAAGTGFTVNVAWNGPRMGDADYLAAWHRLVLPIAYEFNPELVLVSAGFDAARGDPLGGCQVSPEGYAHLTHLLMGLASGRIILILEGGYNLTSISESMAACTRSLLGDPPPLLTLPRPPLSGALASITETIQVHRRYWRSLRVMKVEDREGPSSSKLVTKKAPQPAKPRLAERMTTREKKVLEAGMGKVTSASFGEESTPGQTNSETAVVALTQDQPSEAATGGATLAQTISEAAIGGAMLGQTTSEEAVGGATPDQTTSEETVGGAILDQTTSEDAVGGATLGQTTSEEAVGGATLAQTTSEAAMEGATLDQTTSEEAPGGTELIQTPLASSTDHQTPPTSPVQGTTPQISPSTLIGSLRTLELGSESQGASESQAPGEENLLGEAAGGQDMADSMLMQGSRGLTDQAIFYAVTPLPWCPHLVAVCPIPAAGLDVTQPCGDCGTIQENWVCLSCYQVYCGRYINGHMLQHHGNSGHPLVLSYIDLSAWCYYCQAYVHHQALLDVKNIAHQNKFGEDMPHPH
# Method in brief: (§1)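 SH-SY5Y or Neuro-2a cells cotransfected 24 h with pCAX APP695 and pRK5-EGFP-Tau P301L, then treated 24 h at 1 µM. 20 µg lysate protein immunoblotted for APP and phospho-tau Ser396/Ser404. Mean ± STD of three independent experiments; Student's t-test.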
# Histone deacetylase 2 = Histone deacetylase 2 (Homo sapiens, UniProt Q92769); test: Inhibition of human HDAC2 using RHKKAc peptide as substrate
# Histone deacetylase 2, sequence (Q92769 whole entry): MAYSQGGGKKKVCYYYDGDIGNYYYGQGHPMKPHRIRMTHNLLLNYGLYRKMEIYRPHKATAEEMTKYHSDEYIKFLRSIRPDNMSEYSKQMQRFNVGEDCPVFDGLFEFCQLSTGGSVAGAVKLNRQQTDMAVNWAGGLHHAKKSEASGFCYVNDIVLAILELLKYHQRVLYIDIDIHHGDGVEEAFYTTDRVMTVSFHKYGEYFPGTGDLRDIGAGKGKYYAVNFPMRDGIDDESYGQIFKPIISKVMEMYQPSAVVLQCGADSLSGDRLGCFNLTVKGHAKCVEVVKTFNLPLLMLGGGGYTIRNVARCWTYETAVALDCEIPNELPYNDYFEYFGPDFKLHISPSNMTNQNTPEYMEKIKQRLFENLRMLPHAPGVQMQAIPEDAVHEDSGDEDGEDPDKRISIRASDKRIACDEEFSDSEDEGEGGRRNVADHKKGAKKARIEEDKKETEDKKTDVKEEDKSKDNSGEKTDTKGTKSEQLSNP
# [2] = molecular target: T2, Protein deacetylase HDAC6 (Mus musculus) (UniProt Q9Z2V5); test: Inhibition of HDAC6 in mouse Neuro-2a cells transfected with pCAX FLAG APP and pRK5-EGFP-Tau P301L plasmids assessed as inhibition of Tau P301L mutant phosphorylation at Ser396 residue at 1 uM after 24 hrs by Western blot analysis; format: cell-based; method in brief: as §1
# T2 sequence (whole entry): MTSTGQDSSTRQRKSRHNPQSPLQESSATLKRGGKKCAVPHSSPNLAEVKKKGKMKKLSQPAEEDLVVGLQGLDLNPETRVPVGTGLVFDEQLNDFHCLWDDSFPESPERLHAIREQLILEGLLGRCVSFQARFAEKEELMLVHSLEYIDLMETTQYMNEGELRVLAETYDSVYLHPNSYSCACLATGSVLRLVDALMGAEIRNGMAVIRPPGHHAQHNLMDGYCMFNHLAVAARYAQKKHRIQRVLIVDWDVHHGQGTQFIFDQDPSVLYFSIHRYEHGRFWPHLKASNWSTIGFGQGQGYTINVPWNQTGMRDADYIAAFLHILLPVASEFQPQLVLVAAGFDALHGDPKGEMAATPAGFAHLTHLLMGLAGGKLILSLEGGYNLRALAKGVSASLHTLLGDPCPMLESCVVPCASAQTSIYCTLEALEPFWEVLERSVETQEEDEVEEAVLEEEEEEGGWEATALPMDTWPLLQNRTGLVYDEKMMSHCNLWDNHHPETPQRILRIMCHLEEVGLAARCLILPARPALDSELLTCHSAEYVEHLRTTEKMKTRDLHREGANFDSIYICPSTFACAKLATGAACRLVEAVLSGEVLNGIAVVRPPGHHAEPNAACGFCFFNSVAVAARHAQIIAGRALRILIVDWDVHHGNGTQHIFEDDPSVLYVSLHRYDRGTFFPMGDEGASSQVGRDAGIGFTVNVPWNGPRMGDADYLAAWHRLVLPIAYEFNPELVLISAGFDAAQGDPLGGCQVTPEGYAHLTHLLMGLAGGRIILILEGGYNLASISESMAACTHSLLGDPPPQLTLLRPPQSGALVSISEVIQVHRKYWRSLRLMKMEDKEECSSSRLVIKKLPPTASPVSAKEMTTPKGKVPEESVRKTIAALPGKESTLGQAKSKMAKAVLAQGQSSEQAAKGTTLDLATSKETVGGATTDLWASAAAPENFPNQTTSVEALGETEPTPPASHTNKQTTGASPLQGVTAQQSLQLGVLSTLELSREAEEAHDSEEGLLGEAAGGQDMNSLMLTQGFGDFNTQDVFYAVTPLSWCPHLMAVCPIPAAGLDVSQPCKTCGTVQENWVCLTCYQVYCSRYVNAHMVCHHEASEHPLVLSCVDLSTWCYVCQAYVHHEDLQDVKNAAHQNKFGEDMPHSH
# Mus musculus = test: In vivo inhibition of HDAC6 in scopolamine-treated 3xTg-AD transgenic mouse brain hippocampal CA1 region assessed as increase in acetyl-alpha-tubulin level at 50 mg/kg, po by Western blot analysis; format: functional, organism-based
# Method in brief: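 Female 3xTg-AD mice, fed standard diet to 6 months of age, then dosed orally at 50 or 100 mg/kg once daily for three months. Brains removed; hippocampal tissue lysates immunoblotted for acetyl-α-tubulin and phospho-tau Ser396 and Ser404. Mean ± STD; one-way ANOVA.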
# [3] = molecular target: T1, Protein deacetylase HDAC6 (Homo sapiens); test: Inhibition of HDAC6 in human SH-SY5Y cells transfected with pCAX FLAG APP and pRK5-EGFP-Tau P301L plasmids assessed as suppression of phosphorylated tau P301L mutant-induced apoptosis by measuring accumulation at sub-G1 phase at 0.01 uM after 24 hrs by propidium iodide staining-based flow cytometry (reference value: 22.01%); format: cell-based; set-up: scale not given: the % may be the effect or the level left
SMILES,Ratio IC50 (Homo sapiens),inhibition [1],pIC50 (Histone deacetylase 2),inhibition [2],inhibition (Mus musculus),Activity [3]
O=C(NO)c1ccc(Cn2ccc3cc(C(=O)c4ccc(Cl)cc4)ccc32)cc1,> 14900,Active,5.68,Active,–,–
COc1ccc(C(=O)c2ccc3c(ccn3Cc3ccc(C(=O)NO)cc3)c2)cc1,15300,Active,6.25,Active,Active,15.6%
O=C(NO)c1ccc(Cn2ccc3cc(C(=O)c4ccc(F)cc4)ccc32)cc1,> 10800,Active,5.29,Active,–,–
